Data reported in ChEMBL document CHEMBL1125199, “Comparison of azabicyclic esters and oxadiazoles as ligands for the muscarinic receptor” (J Med Chem, 1991).

Legend:
[1] = biological target: T1, Muscarinic acetylcholine receptor (Rattus norvegicus) (UniProt P08482+P08483+P08485+P08911+P10980); experiment: Relative binding of QNB and OXO-M to muscarininc receptors (ratio of IC50); format: protein assay
Method in brief: (§1)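 Ratio of IC50 for [3H]QNB displacement to IC50 for [3H]OXO-M displacement in rat cerebral cortex membranes. [3H]QNB at 0.27 nM; [3H]OXO-M at 2 nM with 2 mM MgCl2. Both incubated at 37 °C for 30 min in 50 mM Tris pH 7.7.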

[2] = biological target: Muscarinic acetylcholine receptor; experiment: The compound was tested in vitro for central muscarinic acetylcholine receptor affinity to displace [3H]quinuclidinyl benzilate from rat cerebral cortex; Value ranges from 6200-6700; format: tissue-based
[3] = biological target: Muscarinic acetylcholine receptor; experiment: The compound was tested in vitro for central muscarinic acetylcholine receptor affinity to displace [3H]oxotremorine-M from rat cerebral cortex; Value ranges from 14-27; format: tissue-based
Mus musculus [4] = experiment: Dose administered subcutaneously which causes a fall of 3 degrees C in mean rectal temperature in group of 5 mice; format: functional
Method in brief: (§2)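 Male CDI mice, 25–32 g, housed singly; rectal temperature read by thermocouple probe at 2.5 cm depth, three baseline readings at 20–30 min intervals, then every 15 min after dosing. ED3 read graphically as the dose giving a 3 °C fall in mean rectal temperature, groups of five; 95% confidence intervals given.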

Mus musculus [5] = experiment: Dose administered perorally which causes a fall of 3 degrees C in mean rectal temperature in group of 5 mice; format: functional; method in brief: as §2
[6] = biological target: Muscarinic acetylcholine receptor; experiment: The compound was tested in vitro for central muscarinic acetylcholine receptor affinity to displace [3H]oxotremorine-M from rat cerebral cortex; Value ranges from 73-120; format: tissue-based
[7] = biological target: Muscarinic acetylcholine receptor; experiment: The compound was tested in vitro for central muscarinic acetylcholine receptor affinity to displace [3H]quinuclidinyl benzilate from rat cerebral cortex; Value ranges from 15000-45000; format: tissue-based
[8] = biological target: Muscarinic acetylcholine receptor; experiment: The compound was tested in vitro for central muscarinic acetylcholine receptor affinity to displace [3H]quinuclidinyl benzilate from rat cerebral cortex; Value ranges from 1700-2000; format: tissue-based
[9] = biological target: Muscarinic acetylcholine receptor; experiment: The compound was tested in vitro for central muscarinic acetylcholine receptor affinity to displace [3H]oxotremorine-M from rat cerebral cortex; Value ranges from 6-29; format: tissue-based
[10] = biological target: Muscarinic acetylcholine receptor; experiment: The compound was tested in vitro for central muscarinic acetylcholine receptor affinity to displace [3H]oxotremorine-M from rat cerebral cortex; Value ranges from 100-150; format: tissue-based
[11] = biological target: Muscarinic acetylcholine receptor; experiment: The compound was tested in vitro for central muscarinic acetylcholine receptor affinity to displace [3H]quinuclidinyl benzilate from rat cerebral cortex; Value ranges from 3900-5800; format: tissue-based
[12] = biological target: Muscarinic acetylcholine receptor; experiment: The compound was tested in vitro for central muscarinic acetylcholine receptor affinity to displace [3H]oxotremorine-M from rat cerebral cortex; Value ranges from 190-280; format: tissue-based
[13] = biological target: Muscarinic acetylcholine receptor; experiment: The compound was tested in vitro for central muscarinic acetylcholine receptor affinity to displace [3H]quinuclidinyl benzilate from rat cerebral cortex; Value ranges from 44000-60000; format: tissue-based
[14] = biological target: Muscarinic acetylcholine receptor; experiment: The compound was tested in vitro for central muscarinic acetylcholine receptor affinity to displace [3H]oxotremorine-M from rat cerebral cortex; Value ranges from 93-280; format: tissue-based
[15] = biological target: Muscarinic acetylcholine receptor; experiment: The compound was tested in vitro for central muscarinic acetylcholine receptor affinity to displace [3H]quinuclidinyl benzilate from rat cerebral cortex; Value ranges from 48000-100000; format: tissue-based
[16] = biological target: T1, Muscarinic acetylcholine receptor (Rattus norvegicus); experiment: It is the ratio of IC50 (QNB) to that of IC50 (OXO-M); format: protein assay; method in brief: as §1
[17] = biological target: Muscarinic acetylcholine receptor; experiment: The compound was tested in vitro for central muscarinic acetylcholine receptor affinity to displace [3H]oxotremorine-M from rat cerebral cortex; Value ranges from 36-85; format: tissue-based
[18] = biological target: Muscarinic acetylcholine receptor; experiment: The compound was tested in vitro for central muscarinic acetylcholine receptor affinity to displace [3H]quinuclidinyl benzilate from rat cerebral cortex; Value ranges from 29000-33000; format: tissue-based
[19] = biological target: Muscarinic acetylcholine receptor; experiment: The compound was tested in vitro for central muscarinic acetylcholine receptor affinity to displace [3H]oxotremorine-M from rat cerebral cortex; Value ranges from 200-340; format: tissue-based
[20] = biological target: Muscarinic acetylcholine receptor; experiment: The compound was tested in vitro for central muscarinic acetylcholine receptor affinity to displace [3H]quinuclidinyl benzilate from rat cerebral cortex; Value ranges from 2800-6300; format: tissue-based
[21] = biological target: Muscarinic acetylcholine receptor; experiment: The compound was tested in vitro for central muscarinic acetylcholine receptor affinity to displace [3H]oxotremorine-M from rat cerebral cortex; Value ranges from 34-52; format: tissue-based
[22] = biological target: Muscarinic acetylcholine receptor; experiment: The compound was tested in vitro for central muscarinic acetylcholine receptor affinity to displace [3H]quinuclidinyl benzilate from rat cerebral cortex; Value ranges from 8000-11000; format: tissue-based
[23] = biological target: Muscarinic acetylcholine receptor; experiment: The compound was tested in vitro for central muscarinic acetylcholine receptor affinity to displace [3H]oxotremorine-M from rat cerebral cortex; Value ranges from 93-190; format: tissue-based
[24] = biological target: Muscarinic acetylcholine receptor; experiment: The compound was tested in vitro for central muscarinic acetylcholine receptor affinity to displace [3H]quinuclidinyl benzilate from rat cerebral cortex; Value ranges from 14000-38000; format: tissue-based
[25] = biological target: Muscarinic acetylcholine receptor; experiment: The compound was tested in vitro for central muscarinic acetylcholine receptor affinity to displace [3H]oxotremorine-M from rat cerebral cortex; Value ranges from 41-48; format: tissue-based
[26] = biological target: Muscarinic acetylcholine receptor; experiment: The compound was tested in vitro for central muscarinic acetylcholine receptor affinity to displace [3H]quinuclidinyl benzilate from rat cerebral cortex; Value ranges from 2300-2600; format: tissue-based
[27] = biological target: Muscarinic acetylcholine receptor; experiment: The compound was tested in vitro for central muscarinic acetylcholine receptor affinity to displace [3H]oxotremorine-M from rat cerebral cortex; Value ranges from 78-200; format: tissue-based
[28] = biological target: Muscarinic acetylcholine receptor; experiment: The compound was tested in vitro for central muscarinic acetylcholine receptor affinity to displace [3H]quinuclidinyl benzilate from rat cerebral cortex; Value ranges from 23000-38000; format: tissue-based
[29] = biological target: Muscarinic acetylcholine receptor; experiment: The compound was tested in vitro for central Muscarinic acetylcholine receptor affinity to displace [3H]oxotremorine-M from rat cerebral cortex; Value ranges from 12-18; format: tissue-based
Mus musculus [30] = experiment: Dose administered subcutaneously which causes a fall of 3 degrees C in mean rectal temperature in group of 5 mice.; format: functional; method in brief: as §2
[31] = It is the ratio of IC50(QNB) to that of IC50(OXO-M); method in brief: as §1
[32] = biological target: Muscarinic acetylcholine receptor; experiment: The compound was tested in vitro for central Muscarinic acetylcholine receptor affinity to displace [3H]quinuclidinyl benzilate from rat cerebral cortex; Value ranges from […]; format: tissue-based
[33] = biological target: Muscarinic acetylcholine receptor; experiment: The compound was tested for muscarinic acetylcholine receptor affinity to displace [3H]oxotremorine-M from rat cerebral cortex; Value ranges from 250-280; format: tissue-based
[34] = biological target: Muscarinic acetylcholine receptor; experiment: The compound was tested in vitro for central muscarinic acetylcholine receptor affinity to displace [3H]quinuclidinyl benzilate from rat cerebral cortex; Value ranges from 1300-2300; format: tissue-based
[35] = biological target: Muscarinic acetylcholine receptor; experiment: The compound was tested in vitro for central muscarinic acetylcholine receptor affinity to displace [3H]oxotremorine-M from rat cerebral cortex; Value ranges from 440-600; format: tissue-based
[36] = biological target: Muscarinic acetylcholine receptor; experiment: The compound was tested in vitro for central muscarinic acetylcholine receptor affinity to displace [3H]quinuclidinyl benzilate from rat cerebral cortex; Value ranges from 16000-36000; format: tissue-based
[37] = biological target: Muscarinic acetylcholine receptor; experiment: The compound was tested in vitro for central muscarinic acetylcholine receptor affinity to displace [3H]quinuclidinyl benzilate from rat cerebral cortex; Value ranges from 930-1100; format: tissue-based
[38] = biological target: Muscarinic acetylcholine receptor; experiment: The compound was tested in vitro for central muscarinic acetylcholine receptor affinity to displace [3H]oxotremorine-M from rat cerebral cortex; Value ranges from 1.6-3.9; format: tissue-based
[39] = biological target: Muscarinic acetylcholine receptor; experiment: The compound was tested in vitro for central muscarinic acetylcholine receptor affinity to displace [3H]quinuclidinyl benzilate from rat cerebral cortex; Value ranges from 15000-25000; format: tissue-based
[40] = biological target: Muscarinic acetylcholine receptor; experiment: The compound was tested in vitro for central muscarinic acetylcholine receptor affinity to displace [3H]oxotremorine-M from rat cerebral cortex; Value ranges from 950-1000; format: tissue-based
[41] = biological target: Muscarinic acetylcholine receptor; experiment: The compound was tested in vitro for central muscarinic acetylcholine receptor affinity to displace [3H]quinuclidinyl benzilate from rat cerebral cortex; Value ranges from 11000-14000; format: tissue-based
[42] = biological target: Muscarinic acetylcholine receptor; experiment: The compound was tested in vitro for central muscarinic acetylcholine receptor affinity to displace [3H]oxotremorine-M from rat cerebral cortex; Value ranges from 75-80; format: tissue-based
[43] = biological target: Muscarinic acetylcholine receptor; experiment: The compound was tested in vitro for central muscarinic acetylcholine receptor affinity to displace [3H]oxotremorine-M from rat cerebral cortex; Value ranges from 25-31; format: tissue-based
[44] = biological target: Muscarinic acetylcholine receptor; experiment: The compound was tested in vitro for central muscarinic acetylcholine receptor affinity to displace [3H]quinuclidinyl benzilate from rat cerebral cortex; Value ranges from 1800-3000; format: tissue-based
[45] = biological target: Muscarinic acetylcholine receptor; experiment: The compound was tested in vitro for central muscarinic acetylcholine receptor affinity to displace [3H]quinuclidinyl benzilate from rat cerebral cortex; Value ranges from 60000-65000; format: tissue-based
[46] = biological target: Muscarinic acetylcholine receptor; experiment: The compound was tested in vitro for central muscarinic acetylcholine receptor affinity to displace [3H]oxotremorine-M from rat cerebral cortex; Value ranges from 1000-1900; format: tissue-based
[47] = biological target: Muscarinic acetylcholine receptor; experiment: The compound was tested in vitro for central muscarinic acetylcholine receptor affinity to displace [3H]quinuclidinyl benzilate from rat cerebral cortex; Value ranges from 8000-17000; format: tissue-based
[48] = biological target: Muscarinic acetylcholine receptor; experiment: The compound was tested in vitro for central muscarinic acetylcholine receptor affinity to displace [3H]oxotremorine-M from rat cerebral cortex; Value ranges from 650-1900; format: tissue-based

SMILES: COC(=O)C12CCCN(CC1)C2 (stereo unspecified)
- Ratio [1]: 340
- IC50 [2]: 6400 nM
- IC50 [3]: 19 nM
- ED3 (Mus musculus [4]): 0.078 mg/kg
- ED3 (Mus musculus [5]): >0.3 mg/kg

SMILES: Cc1nc([C@@H]2CN3CC[C@@H]2C3)no1
- Ratio [1]: 290
- IC50 [6]: 92 nM
- IC50 [7]: 27000 nM

SMILES: Cc1noc(C2CN3CCC2CC3)n1 (stereo unspecified)
- IC50 [8]: 1800 nM
- Ratio [1]: 130
- IC50 [9]: 14 nM

SMILES: COC(=O)[C@@H]1C[C@H]2CCCN(C2)C1
- Ratio [1]: 37
- IC50 [10]: 130 nM
- IC50 [11]: 4800 nM

SMILES: COC(=O)[C@@H]1CN2CC[C@@H]1C2
- IC50 [12]: 230 nM
- Ratio [1]: 220
- IC50 [13]: 51000 nM
- ED3 (Mus musculus [4]): 0.41 mg/kg
- ED3 (Mus musculus [5]): >10 mg/kg

SMILES: Cc1nnc(C23CCN(CC2)C3)o1
- IC50 [14]: 180 nM
- IC50 [15]: 70000 nM
- Ratio [16]: 380

SMILES: COC(=O)C12CCN(CC1)C2
- IC50 [17]: 48 nM
- Ratio [16]: 650
- IC50 [18]: 31000 nM

SMILES: Cc1nc(C23CCCN(CC2)C3)no1 (stereo unspecified)
- IC50 [19]: 260 nM
- Ratio [16]: 16
- IC50 [20]: 4200 nM

SMILES: Cc1nnc(C23CCCN(CC2)C3)o1 (stereo unspecified)
- IC50 [21]: 42 nM
- IC50 [22]: 9400 nM
- Ratio [16]: 220

SMILES: Cc1noc(C23CCN(CC2)C3)n1
- IC50 [23]: 130 nM
- Ratio [1]: 170
- IC50 [24]: 23000 nM

SMILES: Cc1noc([C@@H]2CN3CCC[C@@H]2C3)n1
- Ratio [1]: 55
- IC50 [25]: 44 nM
- IC50 [26]: 2400 nM

SMILES: Cc1nnc([C@@H]2CN3CC[C@@H]2C3)o1
- IC50 [27]: 120 nM
- Ratio [16]: 240
- IC50 [28]: 29000 nM

SMILES: Cc1noc(C23CCCN(CC2)C3)n1 (stereo unspecified)
- IC50 [29]: 15 nM
- ED3 (Mus musculus [30]): 0.0029 mg/kg
- Ratio [31]: 230
- ED3 (Mus musculus [5]): 0.018 mg/kg
- IC50 [32]: 3500 nM

SMILES: Cc1noc([C@@H]2C[C@H]3CCCN(C3)C2)n1
- Ratio [1]: 7
- IC50 [33]: 260 nM
- IC50 [34]: 1730 nM

SMILES: COC(=O)C1CN2CCC1CC2 (stereo unspecified)
- Ratio [1]: 49
- IC50 [35]: 520 nM
- IC50 [36]: 25000 nM

SMILES: Cc1noc([C@@H]2CN3CC[C@@H]2C3)n1
- Ratio [1]: 360
- IC50 [37]: 1000 nM
- IC50 [38]: 2.8 nM
- ED3 (Mus musculus [4]): 0.0005 mg/kg
- ED3 (Mus musculus [5]): 0.0011 mg/kg

SMILES: Cc1nnc(C2CN3CCC2CC3)o1 (stereo unspecified)
- IC50 [39]: 19000 nM
- IC50 [40]: 980 nM
- Ratio [16]: 20

SMILES: COC(=O)[C@@H]1C[C@H]2CCN(C2)C1
- IC50 [41]: 12000 nM
- Ratio [1]: 160
- IC50 [42]: 77 nM

SMILES: Cc1noc([C@@H]2C[C@H]3CCN(C3)C2)n1
- Ratio [1]: 84
- IC50 [43]: 28 nM
- IC50 [44]: 2400 nM

SMILES: COC(=O)[C@@H]1C[N@@]2CCC[C@@H]1C2
- IC50 [45]: 62000 nM
- IC50 [46]: 1400 nM
- Ratio [16]: 46

SMILES: Cc1nc(C2CN3CCC2CC3)no1 (stereo unspecified)
- IC50 [47]: 12000 nM
- Ratio [16]: 10
- IC50 [48]: 1100 nM
